assay: Toxicity liver stage against HepG2, at 10uM; type: cell-based; set-up: test concentration 10 uM, cell line HepG2-A16-CD81EGFP; settings: human, HepG2-A16-CD81EGFP cells; read-out: INHIBITION
Outline: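 Uninfected HepG2-A16-CD81EGFP cells, 3 × 10^3 per well, 1536-well, plated on prespotted compound at 10 μM final, parasite-free screening media added to match infected plates; puromycin 10 μM positive, DMSO 0.5% negative; run in parallel with 48 h PbLuc assay at 37 °C, 5% CO2; viability by CellTiter-Glo luminescence, normalized to controls.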

| Structure (SMILES) | cytotoxicity at 10 µM |
| --- | --- |
| CC(c1ccc(F)cc1)N1CCN(Cc2ccc(C#N)cc2)CC1 (stereo unspecified) | -6.17% |
| O=C(NC[C@H]1OC[C@@H](NCc2ccc(F)cc2)[C@@H]1O)c1ccncc1 | 7.2% |
| CCCN(CCC)CCNc1c(-c2ccccc2)c(=O)c1=O | -82.1% |
| CCCS(=O)(=O)N1CC(=O)N(Cc2cccc(OC)c2OC)CC(O)C1 (stereo unspecified) | -12.9% |
| Cc1ccccc1C(=O)N1CC2(COC(C)(C)OC2)C1 | 4.56% |
| COC[C@]12COC[C@H]1CN(C(=O)C1CC(F)(F)C1)C2 | 5.83% |
| CCC1=N[C@@]2(CC[C@@H]3CN(C(=O)NCC(C)C)C[C@@H]32)C(=O)N1CCOC | 10.3% |
| Cc1ccc(C)c(NC(=O)Cn2cc(I)cn2)c1 | 7.72% |
| CC(=O)c1c(C)nn(S(=O)(=O)c2ccccc2)c1C | -0.305% |
| O=c1cc(CN(CCO)C2CC2)nc2ccc(Cl)cn12 | 14.7% |
| Cc1nc(NS(=O)(=O)c2cc(C)c(Br)cc2C)no1 | 5.42% |
| O=C(c1ccccc1)N1CCN(C2CCc3ccc(F)cc32)CC1 (stereo unspecified) | 11.1% |
| COc1ccc(OC)c(C(=O)Nc2cccnc2-n2cncn2)c1 | -17% |
| Cc1nc(-c2ccc(S(=O)(=O)N3CCSCC3)cc2)co1 | 5.18% |
| N#Cc1cccc(-c2ncnn2CC2(O)CCCCC2)c1 | 8.83% |
| Cc1ccc(CNC(=O)N2CCOCC2C2CC2)cc1F (stereo unspecified) | 10.4% |
| Cn1cccc1CNCc1nnc2n1CCCC2C(F)(F)F (stereo unspecified) | -7.53% |
| CCOc1ccccc1NC(C)C(=O)N(C)Cc1cccc(F)c1 (stereo unspecified) | 12.1% |
| c1nc(N2CCOC(Cn3cncn3)C2)c2sccc2n1 (stereo unspecified) | 16.7% |
| Cc1cc2cc(CNC3CCN(S(C)(=O)=O)CC3)oc2cc1C | -0.779% |
| CCN(CC(=O)Nc1c(C)n[nH]c1C)CC(O)c1ccc(C)cc1 (stereo unspecified) | -2.86% |

| Structure (SMILES) | cytotoxicity at 10 µM |
| --- | --- |
| Cc1n[nH]c(C2CN(CCCOc3ccc(F)cc3)CCO2)n1 (stereo unspecified) | -5.76% |
| CN(Cc1ccccc1NCc1ncc[nH]1)C(=O)c1cccs1 | -3.21% |
| CN(CC(O)C1CC1)C(=O)c1ccc(-c2nc(C3CC3)no2)cc1 (stereo unspecified) | -3.45% |
| COc1cccc(S(=O)(=O)CCNCCn2cccn2)c1 | -4.96% |
| O=C(CCN1CCOCC1)Nc1cccc(CNCc2cccs2)c1 | 5.04% |
| Cc1ccccc1CS(=O)(=O)CC(=O)N(C)Cc1ccccc1 | 2.84% |
| COCc1nc(C(=O)N2CCN(Cc3cc(C)on3)CC2)cs1 | -15% |
| Cc1nc(CN2CCC23CCN(Cc2ccco2)CC3)cs1 | -114% |
| O=C1CC[C@@H]2[C@@H](CCN2S(=O)(=O)C2CC2)N1CC1CC1 | -79.4% |
| Cn1c2c(ccc1=O)CC(NC(=O)c1ccsc1)CC2 (stereo unspecified) | -1.87% |
| CCN1CCOCC2(C1)CN(C(=O)c1c(C)noc1C)CCO2 (stereo unspecified) | 13.8% |
| CN(C)CCOCc1cncc2c1CCN(C(=O)c1cscn1)C2 | -102% |
| CC(C)n1c2ccccc2c2c1cc(C(=O)N(C)C)n2S(C)(=O)=O | -90.8% |
| Cc1ccccc1N1CCCN(C(=O)CCc2nncn2C)CC1 | 3.82% |
| CC(C)(C(=O)NCC1CCN(Cc2ccccn2)C1)c1ccccc1 (stereo unspecified) | -3.09% |
| Cc1cc(C)n(CC(C)Nc2nc(-c3ccncc3)nc3c2CNC3)n1 (stereo unspecified) | -1.75% |
| c1cnn(CC2CCN(c3nc(C4CC4)nc4c3CCNCC4)CC2)c1 | -2.84% |
| CCN(CC)c1ncccc1CNCc1ccc(Cl)s1 | 10.6% |
| Cc1nn(C2CCCC2)c2nc(C(C)(C)CN3CCN(C)CC3)[nH]c12 | -6.61% |
| N#CC1CCCN(S(=O)(=O)c2ccc(C(=O)NCC(F)F)cc2)C1 (stereo unspecified) | 6.74% |
| CCN(CCOC)C(=O)CCc1scnc1C | -15.8% |

| Structure (SMILES) | cytotoxicity at 10 µM |
| --- | --- |
| CN(CCCc1cnn(C)c1)Cc1cc2n(n1)CCCNC2 | 6.49% |
| CCn1c(C)nnc1SCCNC(=O)c1cnc(N(C)C)nc1C | 6.9% |
| CCOc1ncccc1Cn1cc(-c2ccc(CO)o2)nn1 | -1.91% |
| Cc1[nH]c2c(F)cccc2c1CC(=O)N1CCC(NS(C)(=O)=O)CC1 | 7.58% |
| CCc1nc(N2CCCC(CCCOC)C2)c2cnn(C)c2n1 (stereo unspecified) | 6.46% |
| Cc1nn(C)cc1-c1ccnc(N(C)Cc2ccon2)n1 | -8.71% |
| C=C(C)COc1ccccc1CN1CCCC(C(=O)NCCCO)C1 (stereo unspecified) | 7.36% |
| Cc1ccc(F)cc1-n1c(CN(C)S(C)(=O)=O)n[nH]c1=O | 2.19% |
| Fc1ccccc1CN1CCCC(NC2CCOCC2)C1 (stereo unspecified) | 6.56% |
| CCCC(=O)Nc1cc2c(cc1OC)NC(=O)CC2c1ccc(CC)o1 (stereo unspecified) | 2.01% |
| CSCCNC(=O)c1coc(COc2ccc(F)cc2)n1 | 1.75% |
| CC1CN(S(=O)(=O)c2ccc(C(=O)NCC(F)F)cc2)CCCO1 (stereo unspecified) | 4.05% |
| COc1cccc(C(=O)Nc2ccc(OC3CCN(C)CC3)cc2)c1 | -6.88% |
| CCSc1nsc(NC(=O)COc2ccc3c(c2)OCO3)n1 | 2.03% |
| CN(C)S(=O)(=O)N1CCCC(CCC(=O)Nc2ccc(Cl)cc2)C1 (stereo unspecified) | -12.5% |
| Cc1nc(C)c(C(=O)N2CCc3[nH]nc(COc4ccccc4)c3C2)s1 | -3.09% |
| COCCN1CCN(C(C(=O)O)c2ccc(SC)cc2)CC1 (stereo unspecified) | 1.75% |
| Cc1nc(CNCc2c(C(C)C)nn(C)c2N2CCOCC2)cs1 | -2.51% |
| Cc1nc2n(n1)CC(NCc1cc(Cl)c3c(c1)OCCCO3)CC2 (stereo unspecified) | -4.15% |
| COc1cc(CNCc2ccc(C(C)O)cc2)cc2c1OCO2 (stereo unspecified) | -9.78% |
| Cc1noc(CN2CCC(c3ccnn3CCO)CC2)n1 | -9.62% |

| Structure (SMILES) | cytotoxicity at 10 µM |
| --- | --- |
| Cn1c(CN2CCCC2c2noc(C3CC3)n2)cc(=O)n(C)c1=O (stereo unspecified) | 4.04% |
| Cc1cnn(CC2CCCCN2C(=O)CN(C)C2CC2)c1 (stereo unspecified) | -1.23% |
| CNS(=O)(=O)c1cccc(CNC(=O)c2c(C)oc(C)c2C)c1 | -1.3% |
| CN(C)[C@@H]1CN(Cc2ccccc2O)C[C@H]1c1cn(C)c2ccccc12 | 6.6% |
| Cc1nn(CCC#N)c(C)c1CCC(=O)N(C)C | -7.33% |
| CN(C)C(=O)N1CCC2(CC1)CNc1ccc(F)cc12 | 8.88% |
| Cc1nc2c(c(NC(C)C)n1)CCN(C(=O)c1ccno1)CC2 | 7.77% |
| Cc1ccc(CN2C[C@@H]3CCCO[C@@H]3[C@H](NC(=O)CC3CC3)C2)s1 | 19.9% |
| CN(C)C1CCN(C(=O)c2cc3c(s2)CCN3C(=O)C2CC2)CC1 | 9.61% |
| CNC(=O)c1cnc2n1CCN(Cc1cccnc1)C2 | 8.88% |
| CC(=O)N1CCO[C@@H]2CN(S(=O)(=O)c3cccnc3)C[C@@H]2C1 | 3.02% |
| O=C(NCC1Cn2nnc(-c3ccncc3)c2CO1)c1ccsc1 (stereo unspecified) | 11.1% |
| O=C(c1ccco1)N1C[C@H]2CCCN(CC3CCOCC3)[C@H]2C1 | -0.285% |
| Cc1noc(C)c1CN1CCO[C@H]2CN(Cc3ccc(F)cc3)C[C@H]21 | 1.96% |
| CN1C(=O)C2(CCNCC2)c2cc(F)ccc21 | -115% |
| O=C1CC[C@H]2[C@H](CCN2c2ncc(F)cn2)N1c1ccccc1 | 5.86% |
| Cc1cccc(N2CC[C@@H]3CN(C(=O)c4ccco4)CCO[C@@H]3C2)n1 | 10.5% |
| CN1[C@@H]2CC[C@H]1CN(c1cc(Sc3cccs3)nc(N)n1)CC2 | -8.02% |

Reference: ChEMBL document CHEMBL4513216, “Probing the Open Global Health Chemical Diversity Library for Multistage-Active Starting Points for Next-Generation Antimalarials” (ACS Infect Dis, 2020)
